These results are taken from paper PMC7719619 (Angewandte Chemie (International ed. in English), 2020).

Molecules are shown by their SMILES. In brackets after ≈: the same amount, converted by molar mass. Square brackets hold non-standard residues; d marks the D form. Peptide text beside a SMILES is read from it. Gly(N-CH2-oxan-4-yl) = O=C(O)CNCC1CCOCC1; NCyclohexylmethylGly = O=C(O)CNCC1CCCCC1; NMeL = CN[C@@H](CC(C)C)C(=O)O; NMeA = CN[CH](C)C(=O)O; NEtG = CCNCC(=O)O Where only a bound is given, the exact number is not on record here.

One series has as its target P-gp (Homo sapiens, UniProt P08183). Kind of series: P-gp efflux ratio. The format is in vitro ADME. As to conditions: not told.
Series [1] is classed as in vitro ADME. As to conditions: microsomes.
A short description of a further series: MDCK permeability. The format is in vitro ADME. Conditions: dog.
The nature of another series: oral bioavailability. The format is in vivo. As to conditions: mouse; for bioavailability: in vivo, po, Oral bioavailability, No inhib., no inhibitors, mean (two individual values). Summed up: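 Oral dosing in mice with no pretreatment by CYP or P-gp inhibitor. Oral bioavailability (F) reported as the mean of two independent experiments, with the individual values also given.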

Series [2] is classed as in vitro ADME. As to conditions: serum.
The nature of a further series: physchem. The format is physicochemical.
[3] abbreviates: pH 6.8, aqueous solubility at pH 6.8.

Sequence of P-gp (P08183 whole entry): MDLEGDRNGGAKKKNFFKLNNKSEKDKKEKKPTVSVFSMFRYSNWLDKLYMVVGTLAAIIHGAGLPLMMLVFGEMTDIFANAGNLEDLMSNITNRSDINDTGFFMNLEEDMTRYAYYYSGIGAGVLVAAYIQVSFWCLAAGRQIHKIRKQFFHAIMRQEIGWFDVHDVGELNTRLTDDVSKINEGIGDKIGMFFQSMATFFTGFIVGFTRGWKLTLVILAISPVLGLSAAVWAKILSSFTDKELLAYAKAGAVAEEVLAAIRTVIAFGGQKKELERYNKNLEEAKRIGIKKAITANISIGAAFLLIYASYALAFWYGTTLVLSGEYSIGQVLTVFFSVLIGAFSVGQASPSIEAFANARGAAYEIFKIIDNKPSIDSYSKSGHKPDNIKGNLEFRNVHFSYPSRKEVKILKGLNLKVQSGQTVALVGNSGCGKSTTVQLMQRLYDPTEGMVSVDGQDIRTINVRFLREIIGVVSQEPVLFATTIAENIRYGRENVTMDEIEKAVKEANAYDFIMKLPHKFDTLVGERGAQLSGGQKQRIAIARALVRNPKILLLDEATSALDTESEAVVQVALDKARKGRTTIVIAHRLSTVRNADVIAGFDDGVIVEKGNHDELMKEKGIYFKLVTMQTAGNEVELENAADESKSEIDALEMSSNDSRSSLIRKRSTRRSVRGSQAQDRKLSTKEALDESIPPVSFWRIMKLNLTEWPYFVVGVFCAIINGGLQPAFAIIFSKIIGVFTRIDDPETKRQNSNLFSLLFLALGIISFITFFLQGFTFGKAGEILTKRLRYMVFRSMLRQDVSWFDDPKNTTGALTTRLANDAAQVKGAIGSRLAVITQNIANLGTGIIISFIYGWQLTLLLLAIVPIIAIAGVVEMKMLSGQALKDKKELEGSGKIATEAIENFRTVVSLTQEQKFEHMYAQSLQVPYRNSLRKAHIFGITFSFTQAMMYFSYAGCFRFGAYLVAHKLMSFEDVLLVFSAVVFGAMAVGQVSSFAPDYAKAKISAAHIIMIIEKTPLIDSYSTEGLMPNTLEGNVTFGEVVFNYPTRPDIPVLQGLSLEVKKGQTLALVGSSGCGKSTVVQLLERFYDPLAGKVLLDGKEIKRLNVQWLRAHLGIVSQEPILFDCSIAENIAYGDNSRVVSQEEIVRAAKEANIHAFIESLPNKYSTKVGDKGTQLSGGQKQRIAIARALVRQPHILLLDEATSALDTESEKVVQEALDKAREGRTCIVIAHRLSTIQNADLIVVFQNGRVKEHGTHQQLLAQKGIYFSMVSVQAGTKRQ

Turning to `CCN1CC(=O)NC(CC(C)C)C(=O)N(C)C(C)C(=O)NC(CC(C)C)C(=O)N2CCCC2C(=O)N(CC2CCOCC2)CC(=O)NC(CC(C)C)C(=O)N(C)C(C)C(=O)NC(C)C(=O)N2CCCC2C1=O` (stereo not drawn) [A03] (cyclo([NEtG]L[NMeA]LP[Gly(N-CH2-oxan-4-yl)]L[NMeA]AP); configuration not given here), at P-gp, the efflux ratio stood at 6.4. Further, the microsomal stability in series [1] is recorded as 64%. The same compound yielded a Papp in the series “MDCK permeability” of 0.4 ×10⁻⁶ cm/s. In “oral bioavailability” (3 mg/kg, no CYP or P-gp inhibition), the “oral BA (F)” value is on record as 1%. Also, the bioavailability in the series “oral bioavailability” is 1%. In addition, in series [2], the fraction unbound was 0.31. In addition, the solubility in “physchem” (pH 1.2, aq. sol. pH 1.2) worked out at 1800 µg/mL (≈ 1770 µM). Moreover, the “aq. sol. pH 6.8” value in the series “physchem” came out at 1900 μg/mL.

Take `CCN1CC(=O)NC(CC(C)C)C(=O)N(C)C(C)C(=O)NC(CC(C)C)C(=O)N2CCCC2C(=O)N(CC2CCCCC2)CC(=O)NC(CC(C)C)C(=O)N(C)C(C)C(=O)NC(Cc2ccccc2)C(=O)N2CCCC2C1=O` (stereo not drawn) [A08] (cyclo([NEtG]L[NMeA]LP[NCyclohexylmethylGly]L[NMeA]FP); configuration not given here): at P-gp, the efflux ratio is 8.5. This compound also showed a microsomal stability in series [1] of 33%. In addition, the Papp in the series “MDCK permeability” came out at 24.7 ×10⁻⁶ cm/s. In “oral bioavailability”, this compound yielded a bioavailability of 5%. Moreover, the free fraction (fraction unbound) in series [2] was less than 0.002. In addition, the solubility in the series “physchem” (pH 1.2, aq. sol. pH 1.2) was found to be 2.5 µg/mL (≈ 2.29 µM); in “physchem” (pH 6.8, aq. sol. pH 6.8) it was 6.8 µg/mL (≈ 6.24 µM); in “physchem” (setting [3]), 7 µg/mL (≈ 6.43 µM).

In the case of `CCN1CC(=O)N[C@@H](CC(C)C)C(=O)N(C)[C@@H](C)C(=O)N[C@@H](CC(C)C)C(=O)N2CCC[C@@H]2C(=O)N(CC2CCOCC2)CC(=O)N[C@@H](CC(C)C)C(=O)N(C)[C@@H](C)C(=O)N[C@@H](Cc2ccccc2)C(=O)N2CCC[C@@H]2C1=O` [A09] (cyclo([NEtG]L[NMeA]L[dP][Gly(N-CH2-oxan-4-yl)]L[NMeA]F[dP])), the efflux ratio at P-gp came out at 46.9. The microsomal stability in series [1] was found to be 67%. In “oral bioavailability”, this compound yielded a bioavailability of 2%. The same compound had a fraction unbound in series [2] of 0.02. Moreover, the solubility in the series “physchem” (pH 1.2, aq. sol. pH 1.2) was determined as 590 µg/mL (≈ 541 µM). For the same compound, in the series “physchem”, the “aq. sol. pH 6.8” value was found to be 640 μg/mL.

Consider `CCN1CC(=O)N[C@@H](CC(C)C)C(=O)N2CCC[C@@H]2C(=O)N(C)[C@@H](CC(C)C)C(=O)N[C@@H](C)C(=O)N(CC2CCCCC2)CC(=O)N[C@@H](Cc2ccccc2)C(=O)N2CCC[C@@H]2C(=O)N(C)[C@@H](CC(C)C)C(=O)N[C@@H](C)C1=O` [B08] (cyclo([NEtG]L[dP][NMeL]A[NCyclohexylmethylGly]F[dP][NMeL]A)), for which the microsomal stability in series [1] is reported as 53%. Also, in “physchem” (pH 1.2), the “aq. sol. pH 1.2” value is recorded as 210 μg/mL. For the same compound, the “aq. sol. pH 6.8” value in the series “physchem” is listed as 210 μg/mL. This compound had a solubility in the series “physchem” (setting [3]) of 210 µg/mL (≈ 193 µM).

In turn, `CCN1CC(=O)N[C@@H](CC(C)C)C(=O)N2CCC[C@@H]2C(=O)N(C)[C@@H](CC(C)C)C(=O)N[C@@H](C)C(=O)N(CC2CCOCC2)CC(=O)N[C@@H](Cc2ccccc2)C(=O)N2CCC[C@@H]2C(=O)N(C)[C@@H](CC(C)C)C(=O)N[C@@H](C)C1=O` [B09] (cyclo(A[NEtG]L[dP][NMeL]A[Gly(N-CH2-oxan-4-yl)]F[dP][NMeL])) displayed a microsomal stability in series [1] of 90%. This compound also gave a bioavailability in “oral bioavailability” of 1%. Also, in “physchem” (pH 1.2, aq. sol. pH 1.2), the solubility came out at 2100 µg/mL (≈ 1920 µM). For the same compound, the “aq. sol. pH 6.8” value in “physchem” was determined as 2200 μg/mL.
